From PMC8828683 (Stem Cell Reports, 2022)

Tests used:
NTERA-2 ECC = assay: Live cells / PCD by FACS of nonpermeabilized cells stained with annexin-V and PI; assay type: cell-based, human; conditions: read-out: IC50 Live Cells; NTERA-2 ECC, 4 days
Outline: (§1)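 Cells were seeded so that vehicle wells stayed subconfluent, then treated with a range of test compound concentrations for 4 days. Without permeabilization, they were stained with annexin-V-FITC and propidium iodide and analysed by flow cytometry. Double-negative cells (Q3) were scored as live and Q1+Q2 as programmed death. Vehicle was set to 100% viable and 0% dead. Results are the mean of three independent assays with SEM; group averages and ratios are derived from the IC50s.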

[1] = tested on: VeroE6 normal kidney epithelial; assay: Cells with <2N DNA by FACS of permeabilized cells stained with PI; assay type: cell-based, monkey; conditions: read-out: IC50 DNA (50% of cells with <2N DNA)
Outline: (§2)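 Cells were exposed to a range of test compound concentrations alongside vehicle (DMSO) controls. They were then permeabilized, stained with propidium iodide, and DNA content was read by flow cytometry. IC50 is the concentration at which 50% of cells hold <2N DNA, from 3 independent repetitions with SEM. Line averages and differentiated/pluripotent ratios are derived from these IC50s. NTERA-2 was also run as a time course at 5 μM, normalized to vehicle at each time point.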

Toxicity studies in mice = assay type: in vivo, mouse; conditions: doses from 20 to 100 mg/kg body weight
WA09/H9 ESC = assay: Cellular ATP level; assay type: cell-based, human; conditions: read-out: IC50 ATP
Outline: (§3)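 Cellular ATP was measured with a CellTiter-Glo luminescence viability assay after exposure to a concentration range of test compound. IC50 is the average of three independent assays. Mean IC50s across differentiated or human pluripotent lines, and their ratio, are derived from the per-line values.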

H1 ESCs = assay: Immunoblotting of total cell extracts; assay type: cell-based, human
Outline: (§4)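 Cells were cultured with 2.5 μM test compound for up to 96 h, and attached plus unattached cells were pooled. Whole-cell RIPA lysates were run on 4–12% Bis-Tris gels, transferred to nitrocellulose and blocked in 5% milk/TBS. Primary antibodies went on overnight at 4°C, followed by infrared secondary antibodies and imager quantitation. Each blot carried untreated U2OS as a shared standard, with Ponceau-S histones for normalization and lighter exposures for quantitation. Adriamycin for 24 h (NTERA-2 1 μM, H108 2 μM) served as a DNA-break control.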

[2] = tested on: VeroE6 normal kidney epithelial; assay: Live cells / PCD by FACS of nonpermeabilized cells stained with annexin-V and PI; assay type: cell-based, monkey; conditions: read-out: IC50 Live Cells (PCD)
Outline: as §1

[3] = tested on: VeroE6 normal kidney epithelial; assay: Cellular ATP level; assay type: cell-based, monkey; conditions: read-out: IC50 ATP
Outline: as §3

[4] = tested on: NTERA-2 teratocarcinoma xenografts; assay: Teratocarcinoma xenograft, daily intraperitoneal injections; assay type: in vivo, mice
Outline: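 Six-week-old female […] BALB/c nude mice were injected subcutaneously in the lower right flank with 200 μL of 50% Matrigel holding 2 million NTERA-2 or 5 million GCT27D.C1 cells (eight mice per model). Once tumors were palpable, mice received 40 mg/kg test compound i.p. daily (DMSO solution diluted in sunflower oil to 200 μL) or vehicle. Tumor volume was calculated as length × width² × 0.5 from calipers, TGI was calculated, and body weight was tracked. Tumors were harvested 15 days later.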

differentiated cells [5] = assay: ATP loss, summary over differentiated cell lines; assay type: cell-based; conditions: read-out: IC50 ATP loss, on average
Outline: as §3

SCUi24 iPSC [6] = assay: Cellular ATP level; assay type: cell-based, human; conditions: read-out: IC50 ATP
Outline: as §3

SCUi24 iPSC [7] = assay: Cells with <2N DNA by FACS of permeabilized cells stained with PI; assay type: cell-based, human; conditions: read-out: IC50 DNA (50% of cells with <2N DNA)
Outline: as §2

[8] = tested on: HFF-1 normal skin fibroblast; assay: as above; assay type: cell-based, human; conditions: read-out: IC50 DNA (50% of cells with <2N DNA); HFF-1
Outline: as §2

[9] = tested on: Mouse Gmnn(fl/fl);ER-Cre/+ ESCs; assay: Cellular DNA content by FACS of permeabilized cells stained with PI; assay type: cell-based
Outline: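 Mouse Gmnn(fl/fl);ER-Cre/+ embryonic stem cells were grown with 3 μM test compound (from a 20 mM DMSO stock) or DMSO vehicle for the indicated times. Attached and unattached cells were pooled, permeabilized and stained with propidium iodide. DNA content was measured by flow cytometry, scoring the fraction of cells with <2N DNA.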

differentiated cells [10] = assay: Inhibition of cell proliferation; assay type: cell-based; conditions: read-out: IC50 inhibition of proliferation; insensitive differentiated cells
[11] = tested on: SCUi24-diff (spontaneously differentiated SCUi24 iPSCs); assay: Cells with <2N DNA by FACS of permeabilized cells stained with PI; assay type: cell-based, human; conditions: read-out: IC50 DNA (50% of cells with <2N DNA)
Outline: as §2

[12] = tested on: H108 normal skin fibroblast; assay: Live cells / PCD by FACS of nonpermeabilized cells stained with annexin-V and PI; assay type: cell-based, human; conditions: read-out: IC50 Live Cells; H108, 4 days
Outline: as §1

WA01/H1 ESC = assay: as above; assay type: cell-based, human; conditions: read-out: IC50 Live Cells
Outline: as §1

differentiated cells [13] = assay: PCD / live cell loss; assay type: cell-based; conditions: read-out: IC50 initiation of PCD, on average; average over differentiated cells
Outline: as §1

[14] = tested on: HBEC normal lung epithelial; assay: Cells with <2N DNA by FACS of permeabilized cells stained with PI; assay type: cell-based, human; conditions: read-out: IC50 DNA (50% of cells with <2N DNA)
Outline: as §2

[15] = tested on: HFF-1 normal skin fibroblast; assay: Live cells / PCD by FACS of nonpermeabilized cells stained with annexin-V and PI; assay type: cell-based, human; conditions: read-out: IC50 Live Cells; HFF-1
Outline: as §1

NTERA-2 ECCs = assay: Immunoblotting of total cell extracts; assay type: cell-based, human
Outline: as §4

TERA-2 ECC = assay: Cells with <2N DNA by FACS of permeabilized cells stained with PI; assay type: cell-based, human; conditions: read-out: IC50 DNA (50% of cells with <2N DNA)
Outline: as §2

[16] = H1, 2.5 μM WX8, normalized to histones
[17] = NTERA-2, 2.5 μM WX8, normalized to histones

For `C(=N\Nc1nc(Nc2ccccc2)nc(N2CCOCC2)n1)/c1c[nH]c2ccccc12` [WX8], the IC50 (NTERA-2 ECC) was 1.3 µM, the IC50 [1] was 60 µM and the “Maximum dose at which no indication of mouse impairment was observed” value (Toxicity studies in mice) was 40 mg/kg. The IC50 (WA09/H9 ESC) was 0.26 µM, the CASP3 cleavage (H1 ESCs; H1, 2.5 μM WX8) was less than 2% and the PARP cleavage (H1 ESCs; H1, 2.5 μM WX8) was 20%. The “Accumulation of p62 protein” value (H1 ESCs; [16]) was less than 2 fold, the “Accumulation of total LC3 protein” value (H1 ESCs; [16]) was 2 fold and the CASP12 cleavage (H1 ESCs; H1, WX8) was less than 2%. For the same compound, the “Cleaved CASP7” value (H1 ESCs; H1, WX8) was “not detected”, the IC50 [2] was 60 µM and the IC50 [3] was 14 µM. For the same compound, the “Tumor growth inhibition (TGI)” value ([4]; NTERA-2 tumors, 40 mg WX8/kg daily i.p.) was 71%, the Mouse body weights ([4]; NTERA-2 xenograft mice, 40 mg WX8/kg daily i.p.) was “maintained” and the “Effect on teratocarcinoma xenografts” value ([4]; NTERA-2 xenografts, intraperitoneal injections of WX8) was “Eliminated stem cells and inhibited tumor growth”. It also gave an IC50 (differentiated cells [5]) of 15.8 µM, an IC50 (SCUi24 iPSC [6]) of 0.4 µM and an IC50 (SCUi24 iPSC [7]) of 1 µM. For the same compound, the IC50 [8] was 50 µM, the “Cells with <2N DNA” value ([9]; 3 μM WX8, 72 hr) was greater than 90% and the “Cells with <2N DNA” value ([9]; 3 μM WX8, within 32 h) was 50%. For the same compound, the IC50 (differentiated cells [10]) was greater than 100 µM, the IC50 [11] was greater than 10 µM and the IC50 [12] was 50 µM. The IC50 (WA01/H1 ESC) was 1.9 µM, the IC50 (differentiated cells [13]) was 81.3 µM and the IC50 [14] was 20 µM. For the same compound, the IC50 [15] was 75 µM, the CASP3 cleavage (NTERA-2 ECCs; NTERA-2, 2.5 μM WX8) was less than 2% and the PARP cleavage (NTERA-2 ECCs; NTERA-2, 2.5 μM WX8) was 41%. The “Accumulation of p62 protein” value (NTERA-2 ECCs; [17]) was 9 fold, the “Accumulation of total LC3 protein” value (NTERA-2 ECCs; [17]) was 4 fold and the CASP12 cleavage (NTERA-2 ECCs; NTERA-2, WX8) was less than 2%. For the same compound, the “Cleaved CASP7” value (NTERA-2 ECCs; NTERA-2, WX8) was “not detected” and the IC50 (TERA-2 ECC) was 5 µM.
